{
  "source": "ChEMBL document CHEMBL3407337",
  "about": "“Molecular design, synthesis and biological research of novel pyridyl acridones as potent DNA-binding and apoptosis-inducing agents” (Eur J Med Chem, 2015)",
  "key": {"Calf thymus DNA [1]": {"system": "Calf thymus DNA", "test": "Binding affinity to calf thymus DNA at 10 uM after 5 mins by UV-vis spectroscopy", "format": "nucleic-acid assay", "conditions": "Bos taurus", "procedure,_shortened": "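Compound in 5 mM Tris-HCl, 50 mM NaCl, pH 7.2, titrated with ct DNA at 0–30 μM (bp). Incubated 5 min before reading. Absorbance at 425 nm followed. Kb taken as slope/intercept of [DNA]/(εa−εf) versus [DNA]. ct DNA quantified with ε260 6600 M⁻¹cm⁻¹.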"}, "[2]": {"test": "Antiproliferative activity against human A172 cells after 48 hrs by MTT assay", "format": "functional, cell-based", "conditions": "A 172, 48 h", "procedure,_shortened": "(§1)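 Adherent lines seeded at 6×10^3 cells/well and allowed 12 h attachment. Media: NCI-H520 and HeLa RPMI-1640; HepG2, MCF-7, CNE-2, A375, A172 and U118-MG DMEM; U251 MEM-EBSS; all with 10% FBS, 37 °C, 5% CO2. Dosed 48 h at final 50, 25, 10, 1 and 0.1 μM. MTT 4 h, formazan dissolved in DMSO, A490. IC50 from the dose series.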"}, "K562 [3]": {"system": "K562", "test": "Induction of apoptosis in human K562 cells assessed as early apoptotic cells at 0.25 uM after 48 hrs by annexin V/PI staining based flow cytometry (reference value: 3.89 %)", "format": "functional"}, "K562 [4]": {"system": "K562", "test": "Induction of apoptosis in human K562 cells assessed as loss of mitochondrial membrane potential at 1 uM after 24 hrs by JC-1 staining based fluorescence microscopy", "format": "functional, cell-based", "procedure,_shortened": "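K562 cells exposed to 1 μM for 24 h. Stained with a JC-1 kit and viewed by fluorescence microscopy (red aggregates versus green monomers). Untreated cells served as blank; CCCP at 10 μM as positive control.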"}, "U-251": {"system": "U-251", "test": "Antiproliferative activity against human U251 cells after 48 hrs by MTT assay", "format": "functional, cell-based", "conditions": "U-251, 48 h", "procedure,_shortened": "as §1"}, "K562 [5]": {"system": "K562", "test": "Induction of apoptosis in human K562 cells assessed as late apoptotic cells at 0.25 uM after 48 hrs by annexin V/PI staining based flow cytometry (reference value: 0.26 %)", "format": "functional"}, "K562 [6]": {"system": "K562", "test": "Induction of apoptosis in human K562 cells assessed as cleavage of caspase-9 at 1 uM after 36 hrs by Western blot analysis", "format": "functional, cell-based", "procedure,_shortened": "(§2)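 K562 cells in 6 cm dishes treated 36 h at various concentrations. Cells lysed on ice for 0.5 h and spun at 20,000 g. Protein measured by BCA. Lysates run on 12% SDS-PAGE and transferred to PVDF. Membranes blocked in 5% milk and probed overnight at 4 °C with primary antibody against cleaved caspase-9, -7, -3, cleaved PARP or Bcl-XL.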"}, "K562 [7]": {"system": "K562", "test": "Induction of apoptosis in human K562 cells assessed as late apoptotic cells at 1 uM after 48 hrs by annexin V/PI staining based flow cytometry (reference value: 0.26 %)", "format": "functional"}, "K562 [8]": {"system": "K562", "test": "Antiproliferative activity against human K562 cells after 48 hrs by MTT assay", "format": "functional, cell-based", "conditions": "K562, 48 h", "procedure,_shortened": "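K562 suspension cells in RPMI-1640 with 10% FBS, 37 °C, 5% CO2. Seeded at 1.5×10^4 cells/well, exposed 48 h to final 50, 25, 10, 1 and 0.1 μM. MTT (5 mg/mL) added for 4 h at 37 °C. IC50 from the dose series.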"}, "Calf thymus DNA [9]": {"system": "Calf thymus DNA", "test": "Binding affinity to calf thymus DNA assessed as increase in DNA viscosity at 6 to 36 uM by viscosity method", "format": "nucleic-acid assay", "conditions": "Bos taurus", "procedure,_shortened": "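ct DNA at 200 μM in Tris-HCl buffer, compound at 6–36 μM, viscometer held at 25.0 °C. Flow times read in triplicate and averaged. η = (t−t0)/t0; (η/η0)^1/3 plotted against the compound:DNA ratio.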"}, "K562 [10]": {"system": "K562", "test": "Induction of apoptosis in human K562 cells assessed as cleavage of caspase-3 at 1 uM after 36 hrs by Western blot analysis", "format": "functional, cell-based", "procedure,_shortened": "as §2"}},
  "note": "Active and inactive are the calls of the source. The calls are words filed in the database; no cut-off is given here.",
  "data": [
    {"molecule": "Cc1cccc2c(=O)c3c(NCc4ccncc4)ccc(C(=O)NCCN(C)C)c3[nH]c12", "values": [
      {"measurement": "Kb", "setting": "Calf thymus DNA [1]", "result": 5.1, "unit": "×10⁴ /M"},
      {"measurement": "IC50", "setting": "[2]", "result": 2.2, "unit": "µM"},
      {"measurement": "Activity", "setting": "K562 [3]", "result": 15.64, "unit": "%"},
      {"measurement": "Activity", "setting": "K562 [4]", "result": "Active"},
      {"measurement": "IC50", "setting": "U-251", "result": 0.79, "unit": "µM"},
      {"measurement": "Activity", "setting": "K562 [5]", "result": 1.08, "unit": "%"},
      {"measurement": "Activity", "setting": "K562 [6]", "result": "Active"},
      {"measurement": "Activity", "setting": "K562 [7]", "result": 7.54, "unit": "%"},
      {"measurement": "IC50", "setting": "K562 [8]", "result": 0.46, "unit": "µM"},
      {"measurement": "Activity", "setting": "Calf thymus DNA [9]", "result": "Active"},
      {"measurement": "Activity", "setting": "K562 [10]", "result": "Active"}
    ]}
  ]
}
